From ChEMBL document CHEMBL1129979, “Conformationally constrained deltorphin analogs with 2-aminotetralin-2-carboxylic acid in position 3” (J Med Chem, 1997)

Experiments:
[1] = molecular target: T1, Delta-type opioid receptor (Rattus norvegicus, UniProt P33533); test: The binding affinity was measured using [3H]-DIDII against Opioid receptor delta 1 of rat brain
[2] = molecular target: T1, Delta-type opioid receptor; test: The binding affinity was measured using [3H]- TIPPsi against Opioid receptor delta 1
Mu-type opioid receptor = Mu-type opioid receptor (Rattus norvegicus, UniProt P33535); test: The binding affinity was measured using [3H]- DAGO against Opioid receptor mu 1 of rat brain
Mu-type opioid receptor, sequence (P33535 whole entry): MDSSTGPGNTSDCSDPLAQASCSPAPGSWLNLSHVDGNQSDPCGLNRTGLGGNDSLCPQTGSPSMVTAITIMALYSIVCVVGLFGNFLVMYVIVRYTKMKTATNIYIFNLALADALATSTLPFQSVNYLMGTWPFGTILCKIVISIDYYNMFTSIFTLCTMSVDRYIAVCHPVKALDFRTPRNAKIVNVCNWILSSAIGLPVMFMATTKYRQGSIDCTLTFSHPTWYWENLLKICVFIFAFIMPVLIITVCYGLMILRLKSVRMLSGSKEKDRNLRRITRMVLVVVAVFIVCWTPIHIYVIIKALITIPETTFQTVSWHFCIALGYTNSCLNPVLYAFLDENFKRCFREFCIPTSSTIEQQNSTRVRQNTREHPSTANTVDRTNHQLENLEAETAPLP

Mus musculus = species on record: Mus musculus; test: The inhibitory concentration activity was measured on electrically induced contraction of the mouse vas deferens (MVD); assay type: functional
In short: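 Mouse vas deferens is mounted between platinum axial wire electrodes in Mg-free Krebs bicarbonate at 34 °C, gassed with 95% O2/5% CO2, under 0.5 g tension. After 15 min equilibration, it is stimulated transmurally at 0.1 Hz, 2 ms, 40 V (supramaximal). Dose-response curves are built by the single-dose method. IC50 is the concentration giving 50% reduction of contractions, from a Hill-equation least-squares fit of mean data.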

[3] = molecular target: T1, Delta-type opioid receptor; test: The binding affinity was measured using [3H]naltrindole against Opioid receptor delta 1 of rat brain
[4] = molecular target: Kappa-type opioid receptor (Rattus norvegicus, UniProt P34975)
Kappa-type opioid receptor, sequence (P34975 whole entry): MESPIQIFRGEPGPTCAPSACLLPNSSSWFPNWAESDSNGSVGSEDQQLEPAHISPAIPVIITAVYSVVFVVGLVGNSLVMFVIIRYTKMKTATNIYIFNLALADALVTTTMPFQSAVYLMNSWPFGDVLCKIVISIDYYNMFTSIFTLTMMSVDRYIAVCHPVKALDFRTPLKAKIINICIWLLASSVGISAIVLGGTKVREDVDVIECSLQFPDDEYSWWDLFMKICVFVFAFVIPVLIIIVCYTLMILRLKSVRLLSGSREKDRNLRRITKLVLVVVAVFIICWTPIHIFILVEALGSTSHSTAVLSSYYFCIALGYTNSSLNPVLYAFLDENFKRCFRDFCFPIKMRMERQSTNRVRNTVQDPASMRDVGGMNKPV

Cavia porcellus = species on record: Cavia porcellus; test: The inhibitory concentration activity was measured on guinea pig ileum (GPI); assay type: functional
In short: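 Guinea pig ileum myenteric plexus-longitudinal muscle strips are mounted between platinum axial wire electrodes in Krebs bicarbonate at 37 °C, gassed with 95% O2/5% CO2, under 1 g tension. Strips are stimulated transmurally at 0.1 Hz, 1 ms, 40 V (supramaximal) and equilibrated 60 min before peptides are added. Single-dose dose-response curves are fitted to the Hill equation by least squares on mean data. IC50 is the concentration giving 50% reduction of contractions.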

T1 sequence (P33533 whole entry): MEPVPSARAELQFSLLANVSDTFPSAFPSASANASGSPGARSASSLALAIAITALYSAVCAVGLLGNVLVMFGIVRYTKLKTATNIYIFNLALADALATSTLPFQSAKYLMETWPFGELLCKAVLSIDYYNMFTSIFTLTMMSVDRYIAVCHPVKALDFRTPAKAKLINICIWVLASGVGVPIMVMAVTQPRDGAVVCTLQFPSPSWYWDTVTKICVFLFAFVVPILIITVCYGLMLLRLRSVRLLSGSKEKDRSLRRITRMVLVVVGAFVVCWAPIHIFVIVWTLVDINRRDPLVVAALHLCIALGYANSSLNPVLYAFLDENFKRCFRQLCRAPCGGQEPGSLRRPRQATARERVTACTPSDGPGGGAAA

Row | SMILES | Ki [1] [nM] | Ki [2] [nM] | Ki (Mu-type opioid receptor) [nM] | IC50 (Mus musculus) [nM] | Ki [3] [nM] | Ki [4] [nM] | IC50 (Cavia porcellus) [nM]
1 | CC[C@H](C)[C@H](NC(=O)[C@H](CC(=O)O)NC(=O)[C@H](Cc1ccccc1)NC(=O)[C@@H](C)NC(=O)[C@@H](N)Cc1ccc(O)cc1)C(=O)N[C@H](C(=O)NCC(N)=O)[C@@H](C)CC | 0.056 | 0.018 | 3220 | 0.082 | 0.047 | > 10000 | 4210
2 | CC(C)[C@H](NC(=O)[C@H](CC(=O)O)NC(=O)[C@H](Cc1ccccc1)NC(=O)[C@H](C)NC(=O)[C@@H](N)Cc1ccc(O)cc1)C(=O)N[C@H](C(=O)NCC(N)=O)C(C)C | – | – | – | 0.32 | – | – | > 3000
3 | CC[C@H](C)[C@H](NC(=O)[C@H](CCC(=O)O)NC(=O)[C@]1(NC(=O)[C@@H](C)NC(=O)[C@@H](N)Cc2ccc(O)cc2)CCc2ccccc2C1)C(=O)N[C@H](C(=O)NCC(N)=O)[C@@H](C)CC | 0.035 | 0.38 | 731 | 0.09 | 0.515 | > 10000 | 19600
4 | CC[C@H](C)[C@H](NC(=O)[C@H](CCC(=O)O)NC(=O)[C@H](Cc1ccccc1)NC(=O)[C@@H](C)NC(=O)[C@@H](N)Cc1ccc(O)cc1)C(=O)N[C@H](C(=O)NCC(N)=O)[C@@H](C)CC | – | – | 3190 | 0.5 | – | > 10000 | 67200
